The results in this text go back to ChEMBL document CHEMBL4020832, “Development of (6 R)-2-Nitro-6-[4-(trifluoromethoxy)phenoxy]-6,7-dihydro-5 H-imidazo[2,1- b][1,3]oxazine (DNDI-8219): A New Lead for Visceral Leishmaniasis” (J Med Chem, 2018).

Series [1] in a line: Volume of distribution at steady state in Swiss albino mouse at 1 mg/kg, iv by LC-MS/MS analysis. As to conditions: in vivo, read-out: Vdss. Format: ADME, organism-based. The procedure, abridged:
(§1)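 Male Swiss albino mice given 1 mg/kg iv in 20% NMP/40% PEG-400 in 100 mM citrate buffer pH 3. Plasma sampled at 0.083, 0.25, 0.5, 1, 2, 4, 6, 8, 10, 24 and 48 h. Levels measured by LC–MS/MS; noncompartmental PK parameters.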

Series [2] can be described thus: Tmax in Swiss albino mouse at 25 mg/kg, po by LC-MS/MS analysis. As to conditions: in vivo. Format: ADME, organism-based. The procedure, abridged: (§2)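 Male Swiss albino mice dosed orally at 25 mg/kg as a suspension in 0.5% CMC/0.08% Tween 80 in water. Plasma sampled 0.25–48 h, analysed by LC–MS/MS. F from dose-normalized AUClast against a 1 mg/kg iv dose.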
A short description of series [3]: Clearance in Swiss albino mouse at 1 mg/kg, iv by LC-MS/MS analysis. The format is ADME, organism-based. The note with it: in vivo.
For series [4], the system named is Liver. As to the kind of experiment: Metabolic stability in CD-1 mouse liver microsomes assessed as parent compound remaining at 0.5 uM after 0.5 hr. The format is ADME, microsome. In general terms: Liver microsomes are vesicles of endoplasmic reticulum, rich in cytochrome P450 enzymes.
Series [5] concerns Liver. Kind of series: Metabolic stability in human liver microsomes assessed as parent compound remaining at 0.5 uM after 0.5 hr. Format: ADME, microsome.
Series [6] is described as follows: AUClast in Swiss albino mouse at 25 mg/kg, po after 24 to 48 hrs by LC-MS/MS analysis. Format: ADME, organism-based. The note with it: in vivo.
The subject of series [7] is Mus musculus. Kind of series: (§3) Half life in Swiss albino mouse at 1 mg/kg, iv by LC-MS/MS analysis. Format: ADME, organism-based. The note with it: in vivo.
The test system of series [8] is Mus musculus. Kind of series: Oral bioavailability in Swiss albino mouse at 25 mg/kg by LC-MS/MS analysis. Format: ADME, organism-based. As to conditions: in vivo. The procedure, abridged:
as §2

The nature of series [9]: Metabolic stability in hamster liver microsomes assessed as parent compound remaining at 0.5 uM after 0.5 hr. Format: ADME, microsome. The note with it: read-out: Stability.
Series [10] in a line: Cmax in Swiss albino mouse at 25 mg/kg, po by LC-MS/MS analysis. On the set-up: dose 25 mg/kg, route oral. The format is ADME, organism-based. As to conditions: in vivo.
The nature of series [11]: AUClast in Swiss albino mouse at 1 mg/kg, iv after 24 to 48 hrs by LC-MS/MS analysis. Format: ADME, organism-based. As to conditions: in vivo.
Series [12] can be described thus: Initial concentration in Swiss albino mouse at 1 mg/kg, iv by LC-MS/MS analysis. Format: ADME, organism-based. As to conditions: in vivo. The procedure, abridged:
as §1

A short description of series [13]: as §3. As to conditions: Swiss albino, in vivo. Format: ADME, organism-based.
For series [14], the system named is Liver. As to the kind of experiment: Metabolic stability in CD-1 mouse liver microsomes assessed as parent compound remaining at 1 uM after 1 hr. The format is ADME, microsome.
A short description of series [15]: Volume of distribution at steady state in golden Syrian hamster at 2 mg/kg, iv by LC-MS/MS analysis. The format is ADME, organism-based, Mesocricetus auratus. The note with it: in vivo, read-out: Vdss. The procedure, abridged: (§4)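 Fasted female golden Syrian hamsters given 2 mg/kg iv as a solution in 20% NMP and 40% PEG-400 in citrate buffer pH 3. Plasma concentrations determined by LC–MS/MS to derive PK parameters.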

The nature of series [16]: Metabolic stability in hamster liver microsomes assessed as parent compound remaining at 1 uM after 1 hr. Format: ADME, microsome. The note with it: read-out: Stability.
The test system of another series is Syrian golden hamster. Kind of series: Oral bioavailability in golden Syrian hamster at 50 mg/kg by LC-MS/MS analysis. Format: ADME, organism-based, Mesocricetus auratus. The note with it: in vivo.
Series [17] can be described thus: AUClast in golden Syrian hamster at 50 mg/kg, po after 24 to 48 hrs by LC-MS/MS analysis. The note with it: in vivo. The format is ADME, organism-based, Mesocricetus auratus. The procedure, abridged: (§5)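 Fasted female golden Syrian hamsters. IV dose was 2 mg/kg as a solution in 20% NMP and 40% PEG-400 in citrate buffer (pH 3). Oral dosing at 40–50 mg/kg used PEG-400 as vehicle. Plasma was quantified by LC–MS/MS. AUClast was taken to the last time point (24 or 48 h).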

Series [18] can be described thus: Clearance in golden Syrian hamster at 2 mg/kg, iv by LC-MS/MS analysis. Format: ADME, organism-based, Mesocricetus auratus. The note with it: in vivo.
The nature of series [19]: Half life in golden Syrian hamster at 2 mg/kg, iv by LC-MS/MS analysis. The format is ADME, organism-based, Mesocricetus auratus. The note with it: in vivo. The procedure, abridged: as §5
Series [20] is described as follows: Half life in golden Syrian hamster at 50 mg/kg, po by LC-MS/MS analysis. The format is ADME, organism-based, Mesocricetus auratus. As to conditions: in vivo.
For series [21], the system named is Liver. Kind of series: Metabolic stability in human liver microsomes assessed as parent compound remaining at 1 uM after 1 hr. The format is ADME, microsome.
A short description of series [22]: Tmax in golden Syrian hamster at 50 mg/kg, po by LC-MS/MS analysis. The format is ADME, organism-based, Mesocricetus auratus. The note with it: in vivo.
Series [23] is described as follows: Cmax in golden Syrian hamster at 50 mg/kg, po by LC-MS/MS analysis. Format: ADME, organism-based, Mesocricetus auratus. More on the design: dose 50 mg/kg, route oral. As to conditions: in vivo. The procedure, abridged: as §5
Series [24] can be described thus: AUClast in golden Syrian hamster at 2 mg/kg, iv after 24 to 48 hrs by LC-MS/MS analysis. The format is ADME, organism-based, Mesocricetus auratus. The note with it: in vivo. The procedure, abridged:
as §5

Series [25] in a line: Initial concentration in golden Syrian hamster at 2 mg/kg, iv by LC-MS/MS analysis. The format is ADME, organism-based, Mesocricetus auratus. As to conditions: in vivo. The procedure, abridged: as §4

As usually defined, the Tmax is the time from dosing to the highest level. Broadly, the clearance is the rate of elimination divided by the concentration. Lower therefore signals a low capacity for elimination. One may read the AUC(0-t) as the area under the concentration-time curve up to a stated or last time point. High values mean high exposure, low ones low exposure. In general, Cmax refers to the maximum level reached in the sampled fluid or tissue. Take `O=[N+]([O-])c1cn2c(n1)OCC(COc1ccc(OC(F)(F)F)cc1)C2` (centres undefined): in series [1], the Vd turned out to be 2.5 L/kg. The time of peak concentration (Tmax) in [2] came out at 1 h. In [3], this molecule yielded a clearance of 13 mL/min/kg. For the same molecule, the Stability turned out to be 88% with Liver [4] and 78% in the series with Liver [5]. Further, the AUC(0-t) in series [6] came to 15700 ng·h/mL; in series [11] it was 1250 ng·h/mL. Besides, in the series on Mus musculus [7], the t1/2 is 2 h. This molecule also showed a F in the series with Mus musculus [8] of 50%. In [9], the remaining at 0.5 h, 0.5 µM is 70%. The molecule also had a Cmax in [10] of 1500 ng/mL. The C0 in [12] stood at 340 ng/mL.

The term half-life denotes the time in which the quantity being followed falls by half. `O=[N+]([O-])c1cn2c(n1)OCC(COc1ccc(-c3ccc(OC(F)(F)F)cc3)nc1)C2` (centres undefined): the Vd in series [1] stood at 1.9 L/kg. In [2], the Tmax was found to be 10 h. In series [3], this molecule had a clearance of 1.2 mL/min/kg. For the same molecule, the Stability in the series with Liver [4] was 96%. For the same molecule, the half-life in series [13] is 20 h. Further, the F in the series with Mus musculus [8] stood at 11%. In addition, the remaining at 0.5 h, 0.5 µM in series [9] stood at 88%. The molecule also returned a Cmax in series [10] of 870 ng/mL. Moreover, in [12], the C0 was determined as 750 ng/mL.

On to `O=[N+]([O-])c1cn2c(n1)OC[C@H](OCc1ccc(-c3ccc(F)cc3F)nc1)C2`, for which the values for the Stability in the series on Liver [14] and in the series with Liver [21] were 67% and 58%, respectively. For the same molecule, the Vd in [15] amounted to 5.4 L/kg. In addition, in [16], the remaining at 1 h, 1 µM was determined as 10%. This molecule registered a F in the series on Syrian golden hamster of 21%. The AUC(0-t) in series [17] came out at 3400 ng·h/mL; in [24], 710 ng·h/mL. The molecule further returned a clearance in series [18] of 59 mL/min/kg. Moreover, the half-life in series [19] is 1.4 h; in [20], 17 h. In addition, in [22], the time of peak concentration (Tmax) was determined as 1.7 h. In addition, the highest level in [23] (Cmax) was 1100 ng/mL. In series [25], the C0 was 520 ng/mL.
